Measured values as given in ChEMBL document CHEMBL1138411, “Design, synthesis, and biological evaluation of 1,3-dioxoisoindoline-5-carboxamide derivatives as T-type calcium channel blockers” (Bioorg Med Chem Lett, 2007).

Key:
[1] = target: Voltage-dependent T-type calcium channel subunit alpha-1G (Homo sapiens, UniProt O43497); test: Inhibition of T-type calcium channel Cav3.1 expressed in HEK293 cells co-expressing alpha1G subunit and Kir2.1 potassium channel by patch-clamp assay; format: cell-based
In short: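 Cells were HEK293 stably co-expressing Cav3.1 (α1G) and Kir2.1. Single-cell patch-clamp recording measured % inhibition of Ca2+ current at set compound concentrations, giving IC50 values. This was a secondary screen of compounds selected from a primary FDSS6000 fluorescence high-throughput assay.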

[2] = Inhibition of N-type calcium channel activity; parameters: species or system Homo sapiens
Homo sapiens = species on record: Homo sapiens; test: Selectivity index, ratio of IC50 for N-type calcium channel to IC50 for T-type calcium channel Cav3.1
[3] = Cytotoxicity against HEK293 cells by MTT assay; format: cell-based; details: human
In short: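 MTT viability read-out. Negative control was 0.1% DMSO and positive control was H2O2.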

Voltage-dependent T-type calcium channel subunit alpha-1G, sequence (O43497 whole entry): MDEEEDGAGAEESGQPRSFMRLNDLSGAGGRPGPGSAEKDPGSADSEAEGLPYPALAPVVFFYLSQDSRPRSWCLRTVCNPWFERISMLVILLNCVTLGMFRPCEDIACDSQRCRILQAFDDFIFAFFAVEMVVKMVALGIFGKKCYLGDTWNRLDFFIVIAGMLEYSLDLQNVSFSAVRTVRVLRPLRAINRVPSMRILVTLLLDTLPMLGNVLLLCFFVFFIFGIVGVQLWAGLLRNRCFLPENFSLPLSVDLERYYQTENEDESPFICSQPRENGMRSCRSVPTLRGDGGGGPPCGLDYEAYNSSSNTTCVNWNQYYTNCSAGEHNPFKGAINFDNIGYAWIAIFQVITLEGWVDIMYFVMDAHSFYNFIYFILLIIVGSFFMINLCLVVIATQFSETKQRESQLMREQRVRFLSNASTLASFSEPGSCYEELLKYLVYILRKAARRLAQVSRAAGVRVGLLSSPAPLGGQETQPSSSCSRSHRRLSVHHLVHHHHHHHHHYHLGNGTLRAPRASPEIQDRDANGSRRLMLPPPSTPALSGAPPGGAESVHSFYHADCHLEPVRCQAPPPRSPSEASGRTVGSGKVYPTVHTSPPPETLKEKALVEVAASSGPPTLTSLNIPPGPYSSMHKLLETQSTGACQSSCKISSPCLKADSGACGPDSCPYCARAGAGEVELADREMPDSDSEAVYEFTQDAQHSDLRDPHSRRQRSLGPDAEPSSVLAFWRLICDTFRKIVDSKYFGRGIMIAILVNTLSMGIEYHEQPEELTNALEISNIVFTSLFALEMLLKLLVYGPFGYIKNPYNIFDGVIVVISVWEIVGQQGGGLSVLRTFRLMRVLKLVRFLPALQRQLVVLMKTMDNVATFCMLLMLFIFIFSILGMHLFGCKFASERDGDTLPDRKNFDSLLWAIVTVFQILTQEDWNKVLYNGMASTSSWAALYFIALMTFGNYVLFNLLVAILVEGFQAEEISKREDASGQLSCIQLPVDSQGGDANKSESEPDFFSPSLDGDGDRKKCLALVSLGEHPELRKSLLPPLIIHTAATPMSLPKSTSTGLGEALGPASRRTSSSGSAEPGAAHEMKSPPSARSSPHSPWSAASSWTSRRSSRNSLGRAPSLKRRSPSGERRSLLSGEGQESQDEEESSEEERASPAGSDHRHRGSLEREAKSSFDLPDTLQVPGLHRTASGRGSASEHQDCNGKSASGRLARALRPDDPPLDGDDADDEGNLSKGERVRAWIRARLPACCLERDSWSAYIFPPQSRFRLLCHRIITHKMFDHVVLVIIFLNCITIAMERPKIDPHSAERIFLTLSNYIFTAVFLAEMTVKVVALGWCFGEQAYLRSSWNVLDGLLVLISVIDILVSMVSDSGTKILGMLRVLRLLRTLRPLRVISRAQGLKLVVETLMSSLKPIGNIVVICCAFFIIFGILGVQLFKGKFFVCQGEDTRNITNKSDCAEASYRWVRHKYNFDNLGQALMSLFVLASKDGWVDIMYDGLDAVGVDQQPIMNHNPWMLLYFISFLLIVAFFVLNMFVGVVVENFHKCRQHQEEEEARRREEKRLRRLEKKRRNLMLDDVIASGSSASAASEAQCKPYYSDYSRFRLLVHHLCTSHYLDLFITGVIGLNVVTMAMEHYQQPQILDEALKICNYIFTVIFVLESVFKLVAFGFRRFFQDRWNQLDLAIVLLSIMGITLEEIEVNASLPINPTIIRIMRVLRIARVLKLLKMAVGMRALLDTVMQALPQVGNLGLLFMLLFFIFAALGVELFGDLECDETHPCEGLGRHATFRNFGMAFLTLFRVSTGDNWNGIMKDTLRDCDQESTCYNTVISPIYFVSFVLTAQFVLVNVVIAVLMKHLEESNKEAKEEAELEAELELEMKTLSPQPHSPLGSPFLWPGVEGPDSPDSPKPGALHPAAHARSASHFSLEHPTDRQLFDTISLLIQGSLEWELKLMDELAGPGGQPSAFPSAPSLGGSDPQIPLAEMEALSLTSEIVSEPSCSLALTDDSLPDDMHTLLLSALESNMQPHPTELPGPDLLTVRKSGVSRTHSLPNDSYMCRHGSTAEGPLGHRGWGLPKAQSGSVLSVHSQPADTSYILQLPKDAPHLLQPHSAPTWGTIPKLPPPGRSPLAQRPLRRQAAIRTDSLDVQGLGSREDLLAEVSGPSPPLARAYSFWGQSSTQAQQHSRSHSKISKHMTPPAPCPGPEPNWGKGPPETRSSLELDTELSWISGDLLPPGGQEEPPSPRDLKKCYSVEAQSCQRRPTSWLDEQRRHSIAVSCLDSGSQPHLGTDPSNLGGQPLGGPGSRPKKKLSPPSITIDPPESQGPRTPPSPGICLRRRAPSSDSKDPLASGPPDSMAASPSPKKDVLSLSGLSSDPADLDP

| SMILES | IC50 [1] [µM] | also measured |
| --- | --- | --- |
| COc1cccc(CN2C(=O)c3ccc(C(=O)NCCN4CCCCC4)cc3C2=O)c1 | 14.1 |  |
| O=C(NCCN1CCCCC1)c1ccc2c(c1)C(=O)N(Cc1ccc(F)cc1)C2=O | 8.88 |  |
| CC1CCCCN1CCCNC(=O)c1ccc2c(c1)C(=O)N(Cc1ccc(Cl)cc1)C2=O (stereo unspecified) |  | IC50 [2]: 54.7 µM; Ratio IC50 (Homo sapiens): 59; CC50 [3]: > 100 µM |
| Cc1ccc(CN2C(=O)c3ccc(C(=O)NCCCN4CCCCC4C)cc3C2=O)cc1 (stereo unspecified) | 3.53 |  |
| COc1ccc(CN2C(=O)c3ccc(C(=O)NCCN4CCCCC4)cc3C2=O)cc1 | 5.25 |  |
| O=C(NCCN1CCCCC1)c1ccc2c(c1)C(=O)N(Cc1ccc(Cl)cc1)C2=O |  | IC50 [2]: 33.4 µM; Ratio IC50 (Homo sapiens): 35; CC50 [3]: > 100 µM |
| O=C(NCCCN1CCCC1)c1ccc2c(c1)C(=O)N(Cc1ccc(Cl)cc1)C2=O | 1.62 |  |
| O=C(NCCN1CCCCC1)c1ccc2c(c1)C(=O)N(Cc1ccccc1Cl)C2=O | 5.82 |  |
| O=C(NCCN1CCCCC1)c1ccc2c(c1)C(=O)N(Cc1cccc(Cl)c1)C2=O | 4.09 |  |
| O=C(NCCN1CCCCC1)c1ccc2c(c1)C(=O)N(Cc1ccccc1)C2=O | 22.8 |  |
| Cc1ccc(CN2C(=O)c3ccc(C(=O)NCCN4CCCCC4)cc3C2=O)cc1 | 5.82 |  |
| O=C(NCCN1CCCCC1)c1ccc2c(c1)C(=O)N(Cc1ccccc1F)C2=O | 14.9 |  |
